Test results published in ChEMBL document CHEMBL1124223, “1-Substituted 7-[3-[(ethylamino)methyl]-1-pyrrolidinyl]-6,8- difluoro-1,4-dihydro-4-oxo-3-quinolinecarboxylic acids. New quantitative structure-activity relationships at N1 for the quinolone antibacterials” (1988).
≈ marks a conversion by molar mass, not a printed value.

Key:
Escherichia coli [1] = assay: Minimum inhibitory concentration against Escherichia coli (H560); assay type: functional
Procedure, shortened: (§1)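 MICs were determined by standard microtitration against a panel of 11 bacterial strains. Aqueous stock solutions were prepared with 0.1 N sodium or potassium hydroxide.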

Escherichia coli [2] = assay: Minimum inhibitory concentration against Escherichia coli (vogel); assay type: functional; procedure, shortened: as §1
Enterobacter cloacae = assay: Minimum inhibitory concentration against Enterobacter cloacae. (MA2446).; assay type: functional
[3] = target: DNA gyrase (Escherichia coli) (UniProt P0AES6+P0AES4); assay: Concentration required for 50% inhibition of gyrase.; assay type: protein-complex assay
Procedure, shortened: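 DNA gyrase inhibition: the drug concentration (µg/mL) giving 50% inhibition (I50) was recorded, along with the lowest concentration inducing gyrase-mediated DNA cleavage. Data come from duplicate experiments with ±50% reproducibility.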

Klebsiella pneumoniae = assay: Minimum inhibitory concentration against Klebsiella pneumoniae (MGH-2); assay type: functional; procedure, shortened: as §1
Mus musculus [4] = assay: In vivo activity against Pseudomonas aeruginosa (po); assay type: functional; conditions: read-out: PD50
Procedure, shortened: (§2)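 Median protective dose (PD50, mg/kg) measured in acute, lethal, systemic infections in female Charles River CD-1 mice. A single dose of compound was given at the time of bacterial challenge. Aqueous stock solutions were made with 0.1 N sodium or potassium hydroxide.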

Mus musculus [5] = assay: In vivo activity against Pseudomonas aeruginosa (sc); assay type: functional; conditions: read-out: PD50; procedure, shortened: as §2
Mus musculus [6] = assay: In vivo activity against Streptococcus pneumoniae (po); assay type: functional; conditions: read-out: PD50; procedure, shortened: as §2
Mus musculus [7] = assay: In vivo activity against Streptococcus pneumoniae (sc); assay type: functional; conditions: read-out: PD50; procedure, shortened: as §2
Mus musculus [8] = assay: In vivo activity against Streptococcus pyogenes (po); assay type: functional; conditions: read-out: PD50; procedure, shortened: as §2
Mus musculus [9] = assay: In vivo activity against Streptococcus pyogenes (sc); assay type: functional; conditions: read-out: PD50; procedure, shortened: as §2
Mus musculus [10] = assay: In vivo activity against Escherichia coli (po); assay type: functional; conditions: read-out: PD50; procedure, shortened: as §2
Pseudomonas aeruginosa = assay: Minimum inhibitory concentration against Pseudomonas aeruginosa. (UI-18); assay type: functional; procedure, shortened: as §1
Providencia rettgeri = assay: Minimum inhibitory concentration against Providencia rettgeri. (M1771); assay type: functional; procedure, shortened: as §1
Streptococcus pyogenes = assay: Minimum inhibitory concentration against Streptococcus pyogenes (C203).; assay type: functional; procedure, shortened: as §1
Staphylococcus aureus [11] = assay: Minimum inhibitory concentration against Staphylococcus aureus (H-228).; assay type: functional; procedure, shortened: as §1
Staphylococcus aureus [12] = assay: Minimum inhibitory concentration against Staphylococcus aureus (UC76).; assay type: functional; procedure, shortened: as §1
Streptococcus pneumoniae = assay: Minimum inhibitory concentration against Streptococcus pneumoniae (SV-1).; assay type: functional; procedure, shortened: as §1
Enterobacter = assay: Minimum inhibitory concentration against gram-negative enterobacteriaceae.; assay type: functional
Procedure, shortened: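 This value is the geometric mean of microtitration MICs for the Gram-negative Enterobacteriaceae strains in the 11-organism panel. Aqueous stocks were prepared in 0.1 N sodium or potassium hydroxide.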

Mus musculus [13] = assay: In vivo activity against Escherichia coli (sc); assay type: functional; conditions: read-out: PD50; procedure, shortened: as §2
Enterococcus faecalis = assay: Minimum inhibitory concentration against Streptococcus faecalis (MGH-2).; assay type: functional; procedure, shortened: as §1

MIC (Escherichia coli [1]) [µg/mL]	MIC (Escherichia coli [2]) [µg/mL]	MIC (Enterobacter cloacae) [µg/mL]	IC50 [3] [µg/mL]	MIC (Klebsiella pneumoniae) [µg/mL]	MIC (Pseudomonas aeruginosa) [µg/mL]	MIC (Providencia rettgeri) [µg/mL]	MIC (Streptococcus pyogenes) [µg/mL]	MIC (Staphylococcus aureus [11]) [µg/mL]	MIC (Staphylococcus aureus [12]) [µg/mL]	MIC (Streptococcus pneumoniae) [µg/mL]	MIC (Enterobacter) [µg/mL]	MIC (Enterococcus faecalis) [µg/mL]	SMILES	further results
3.1 (≈ 7.15 µM)	6.3 (≈ 14.5 µM)	25 (≈ 57.7 µM)	30 (≈ 69.2 µM)	12.5 (≈ 28.8 µM)	> 100	> 100	6.3 (≈ 14.5 µM)	6.3 (≈ 14.5 µM)	3.1 (≈ 7.15 µM)	3.1 (≈ 7.15 µM)	16.5 (≈ 38.1 µM)	6.3 (≈ 14.5 µM)	CCNCC1CCN(c2c(F)cc3c(=O)c(C(=O)O)cn(C4CCCCC4)c3c2F)C1 (stereo not drawn)	–
0.1 (≈ 0.224 µM)	0.8 (≈ 1.8 µM)	0.8 (≈ 1.8 µM)	14 (≈ 31.4 µM)	1.6 (≈ 3.59 µM)	1.6 (≈ 3.59 µM)	1.6 (≈ 3.59 µM)	0.4 (≈ 0.898 µM)	0.1 (≈ 0.224 µM)	0.2 (≈ 0.449 µM)	0.4 (≈ 0.898 µM)	0.7 (≈ 1.57 µM)	0.2 (≈ 0.449 µM)	CCNCC1CCN(c2c(F)cc3c(=O)c(C(=O)O)cn(-c4ccc(F)cc4)c3c2F)C1 (stereo not drawn)	–
1.6 (≈ 3.95 µM)	0.8 (≈ 1.97 µM)	3.1 (≈ 7.65 µM)	6.3 (≈ 15.5 µM)	0.8 (≈ 1.97 µM)	3.1 (≈ 7.65 µM)	1.6 (≈ 3.95 µM)	0.8 (≈ 1.97 µM)	0.4 (≈ 0.987 µM)	0.1 (≈ 0.247 µM)	0.8 (≈ 1.97 µM)	1.38 (≈ 3.4 µM)	0.2 (≈ 0.493 µM)	CCNCC1CCN(c2c(F)cc3c(=O)c(C(=O)O)cn(C4(C)CC4)c3c2F)C1 (stereo not drawn)	–
0.8 (≈ 1.91 µM)	3.1 (≈ 7.39 µM)	6.3 (≈ 15 µM)	28 (≈ 66.8 µM)	3.1 (≈ 7.39 µM)	12.5 (≈ 29.8 µM)	12.5 (≈ 29.8 µM)	0.4 (≈ 0.954 µM)	0.4 (≈ 0.954 µM)	0.1 (≈ 0.238 µM)	0.2 (≈ 0.477 µM)	3.6 (≈ 8.58 µM)	0.4 (≈ 0.954 µM)	CCNCC1CCN(c2c(F)cc3c(=O)c(C(=O)O)cn(C4CCCC4)c3c2F)C1 (stereo not drawn)	–
0.4 (≈ 0.923 µM)	0.8 (≈ 1.85 µM)	1.6 (≈ 3.69 µM)	26 (≈ 60 µM)	0.8 (≈ 1.85 µM)	6.3 (≈ 14.5 µM)	3.1 (≈ 7.15 µM)	0.4 (≈ 0.923 µM)	0.4 (≈ 0.923 µM)	0.1 (≈ 0.231 µM)	0.4 (≈ 0.923 µM)	1.05 (≈ 2.42 µM)	0.2 (≈ 0.461 µM)	CCNCC1CCN(c2c(F)cc3c(=O)c(C(=O)O)cn(CC(F)(F)F)c3c2F)C1 (stereo not drawn)	–
0.2 (≈ 0.526 µM)	0.2 (≈ 0.526 µM)	0.2 (≈ 0.526 µM)	27 (≈ 71 µM)	0.2 (≈ 0.526 µM)	0.8 (≈ 2.1 µM)	1.6 (≈ 4.21 µM)	0.2 (≈ 0.526 µM)	0.4 (≈ 1.05 µM)	0.2 (≈ 0.526 µM)	0.1 (≈ 0.263 µM)	0.3 (≈ 0.789 µM)	0.4 (≈ 1.05 µM)	CCNCC1CCN(c2c(F)cc3c(=O)c(C(=O)O)cn(NC)c3c2F)C1 (stereo not drawn)	–
0.2 (≈ 0.508 µM)	0.8 (≈ 2.03 µM)	1.6 (≈ 4.07 µM)	28 (≈ 71.2 µM)	0.8 (≈ 2.03 µM)	12.5 (≈ 31.8 µM)	6.3 (≈ 16 µM)	0.2 (≈ 0.508 µM)	0.4 (≈ 1.02 µM)	0.2 (≈ 0.508 µM)	0.8 (≈ 2.03 µM)	1.05 (≈ 2.67 µM)	1.6 (≈ 4.07 µM)	CCNCC1CCN(c2c(F)cc3c(=O)c(C(=O)O)cn(C(C)C)c3c2F)C1 (stereo not drawn)	–
0.1 (≈ 0.265 µM)	0.2 (≈ 0.53 µM)	0.2 (≈ 0.53 µM)	2.9 (≈ 7.68 µM)	0.4 (≈ 1.06 µM)	1.6 (≈ 4.24 µM)	1.6 (≈ 4.24 µM)	0.1 (≈ 0.265 µM)	0.4 (≈ 1.06 µM)	0.1 (≈ 0.265 µM)	0.2 (≈ 0.53 µM)	0.3 (≈ 0.795 µM)	0.4 (≈ 1.06 µM)	C=Cn1cc(C(=O)O)c(=O)c2cc(F)c(N3CCC(CNCC)C3)c(F)c21 (stereo not drawn)	–
0.1 (≈ 0.274 µM)	0.4 (≈ 1.09 µM)	1.6 (≈ 4.38 µM)	7.5 (≈ 20.5 µM)	0.4 (≈ 1.09 µM)	1.6 (≈ 4.38 µM)	1.6 (≈ 4.38 µM)	0.4 (≈ 1.09 µM)	1.6 (≈ 4.38 µM)	0.2 (≈ 0.547 µM)	0.4 (≈ 1.09 µM)	0.53 (≈ 1.45 µM)	1.6 (≈ 4.38 µM)	CCNCC1CCN(c2c(F)cc3c(=O)c(C(=O)O)cn(C)c3c2F)C1 (stereo not drawn)	–

SMILES	MIC (Escherichia coli [1]) [µg/mL]	MIC (Escherichia coli [2]) [µg/mL]	MIC (Enterobacter cloacae) [µg/mL]	IC50 [3] [µg/mL]	MIC (Klebsiella pneumoniae) [µg/mL]	MIC (Pseudomonas aeruginosa) [µg/mL]	MIC (Providencia rettgeri) [µg/mL]	MIC (Streptococcus pyogenes) [µg/mL]	MIC (Staphylococcus aureus [11]) [µg/mL]	MIC (Staphylococcus aureus [12]) [µg/mL]	MIC (Streptococcus pneumoniae) [µg/mL]	MIC (Enterobacter) [µg/mL]	MIC (Enterococcus faecalis) [µg/mL]	further results
CCNCC1CCN(c2c(F)cc3c(=O)c(C(=O)O)cn(C4CC4)c3c2F)C1 (stereo not drawn) [PD-117558]	0.013 (≈ 0.0332 µM)	0.05 (≈ 0.128 µM)	0.1 (≈ 0.255 µM)	1.4 (≈ 3.58 µM)	0.05 (≈ 0.128 µM)	0.4 (≈ 1.02 µM)	0.2 (≈ 0.511 µM)	0.025 (≈ 0.0639 µM)	0.05 (≈ 0.128 µM)	0.006 (≈ 0.0153 µM)	0.025 (≈ 0.0639 µM)	0.06 (≈ 0.153 µM)	0.025 (≈ 0.0639 µM)	ED50 (Mus musculus [4]): 40 mg/kg; ED50 (Mus musculus [5]): 13 mg/kg; ED50 (Mus musculus [6]): 3 mg/kg; ED50 (Mus musculus [7]): 2 mg/kg; ED50 (Mus musculus [8]): 2 mg/kg; ED50 (Mus musculus [9]): 0.5 mg/kg; ED50 (Mus musculus [10]): 4 mg/kg; ED50 (Mus musculus [13]): 1 mg/kg
